# Test results from ChEMBL document CHEMBL4049410, “Novel benzimidazolyl tetrahydroprotoberberines: Design, synthesis, antimicrobial evaluation and multi-targeting exploration” (2017).
# Activity calls are given as the source filed them. The calls are words filed in the database; no cut-off is given here.
# Columns and labels:
# [1] = Binding affinity to DNA (unknown origin) assessed as hyperchromic effect up to 1.4 x 10^-5mol/L by UV-Visible absorption spectroscopy
# How it was run: (§1)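 Calf thymus DNA is held at a fixed concentration, quantified by A260 (ε260 = 6600 L mol⁻¹ cm⁻¹, per phosphate) and checked for A260/A280 > 1.8. It is titrated with increasing compound in Tris-HCl pH 7.4 at 290 K. UV-vis spectra are recorded, following absorbance at 260 nm. The binding constant K is derived from a linear fit (R, SD reported).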
# Escherichia coli [2] = experiment: Antibacterial activity against Escherichia coli DH52 after 24 hrs by two-fold serial dilution assay; assay type: functional
# How it was run: (§2)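 Twofold serial broth dilution following NCCLS guidance, with Chloromycin, Norfloxacin and Fluconazole as positive controls. MIC in μM is the lowest concentration giving complete inhibition of visible bacterial or fungal growth.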
# Bos taurus [3] = organism: Bos taurus; experiment: Induction of calf thymus DNA intercalation assessed as protection of compound quenching from iodide ion by fluorescence assay (reference value: 104.52 L/mol)
# Pseudomonas aeruginosa = experiment: Antibacterial activity against Pseudomonas aeruginosa after 24 hrs by two-fold serial dilution assay; assay type: functional; how it was run: as §2
# Staphylococcus aureus [4] = experiment: Antibacterial activity against methicillin-resistant Staphylococcus aureus N315 after 15 serial passages by two-fold serial dilution assay; assay type: functional
# How it was run: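 Resistance-development test in MRSA. Cultures were propagated with fresh medium and serially diluted test agent, and the MIC was redetermined every 24 h. Parallel cultures were exposed to 2-fold dilutions of Chloromycin and Norfloxacin as positive controls. MIC was the lowest concentration giving complete growth inhibition.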
# Candida albicans = experiment: Antifungal activity against Candida albicans ATCC 76615 after 24 hrs by two-fold serial dilution assay; assay type: functional; how it was run: as §2
# Saccharomyces cerevisiae = experiment: Antifungal activity against Saccharomyces cerevisiae after 24 hrs by two-fold serial dilution assay; assay type: functional; how it was run: as §2
# Shigella dysenteriae = experiment: Antibacterial activity against Shigella dysenteriae after 24 hrs by two-fold serial dilution assay; assay type: functional
# Escherichia coli [5] = experiment: Antibacterial activity against Escherichia coli JM109 after 24 hrs by two-fold serial dilution assay; assay type: functional; how it was run: as §2
# Pichia norvegensis = experiment: Antifungal activity against Candida mycoderma after 24 hrs by two-fold serial dilution assay; assay type: functional; how it was run: as §2
# [6] = Binding affinity to DNA (unknown origin) by UV-Visible absorption spectroscopy; how it was run: as §1
# Staphylococcus aureus [7] = experiment: Antibacterial activity against Staphylococcus aureus ATCC 25923 after 24 hrs by two-fold serial dilution assay; assay type: functional; how it was run: as §2
# Proteus vulgaris = experiment: Antibacterial activity against Bacillus proteus ATCC 13315 after 24 hrs by two-fold serial dilution assay; assay type: functional; how it was run: as §2
# Escherichia coli [8] = experiment: Induction of Escherichia coli pBR322 DNA cleavage assessed as conversion of covalently closed circular DNA to open circular form and linear form of DNA by agarose gel electrophoresis method
# How it was run: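 Supercoiled pBR322 plasmid is incubated with compound at 25, 50 and 75 μM alongside a DNA-only control at 37 °C, pH 7.0. Products are resolved by gel electrophoresis, scoring conversion of Form I to Form II (nicked) and Form III (linear).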
# Bacillus subtilis = experiment: Antibacterial activity against Bacillus subtilis after 24 hrs by two-fold serial dilution assay; assay type: functional; how it was run: as §2
# Micrococcus luteus = experiment: Antibacterial activity against Micrococcus luteus ATCC 4698 after 24 hrs by two-fold serial dilution assay; assay type: functional, NCTC 2665; how it was run: as §2
# Bos taurus [9] = organism: Bos taurus; experiment: Inhibition of neutral red binding to calf thymus DNA up to 1.4 x 10^-5mol/L by UV-Visible absorption spectroscopy
# Staphylococcus aureus [10] = experiment: Antibacterial activity against methicillin-resistant Staphylococcus aureus N315 after 24 hrs by two-fold serial dilution assay; assay type: functional
# Salmonella typhi = experiment: Antibacterial activity against Bacillus typhi after 24 hrs by two-fold serial dilution assay; assay type: functional, Salmonella enterica subsp. enterica serovar Typhi
# Aspergillus flavus = experiment: Antifungal activity against Aspergillus flavus after 24 hrs by two-fold serial dilution assay; assay type: functional; how it was run: as §2
# Cyberlindnera jadinii = experiment: Antifungal activity against Candida utilis after 24 hrs by two-fold serial dilution assay; assay type: functional; how it was run: as §2
# [11] = Escherichia coli, DH52, 24 h, read-out: MIC
# [12] = Pseudomonas aeruginosa, 24 h, read-out: MIC
# [13] = Candida albicans, ATCC 76615, 24 h, read-out: MIC
# [14] = Saccharomyces cerevisiae, 24 h, read-out: MIC
# [15] = Shigella dysenteriae, 24 h, read-out: MIC
# [16] = Escherichia coli, JM109, 24 h, read-out: MIC
# [17] = Pichia norvegensis, 24 h, read-out: MIC
# [18] = Staphylococcus aureus, ATCC 25923, 24 h, read-out: MIC
# [19] = Proteus vulgaris, ATCC 13315, 24 h, read-out: MIC
# [20] = Bacillus subtilis, 24 h, read-out: MIC
# [21] = Micrococcus luteus, NCTC 2665, 24 h, read-out: MIC
# [22] = Staphylococcus aureus, N315, 24 h, read-out: MIC
# [23] = Salmonella enterica, 24 h, read-out: MIC
# [24] = Aspergillus flavus, 24 h, read-out: MIC
# [25] = Williopsis jadinii, 24 h, read-out: MIC
SMILES,MIC (Escherichia coli [2]; [11]) [µM],MIC (Pseudomonas aeruginosa; [12]) [µM],MIC (Candida albicans; [13]) [µM],MIC (Saccharomyces cerevisiae; [14]) [µM],MIC (Shigella dysenteriae; [15]) [µM],MIC (Escherichia coli [5]; [16]) [µM],MIC (Pichia norvegensis; [17]) [µM],MIC (Staphylococcus aureus [7]; [18]) [µM],MIC (Proteus vulgaris; [19]) [µM],MIC (Bacillus subtilis; [20]) [µM],MIC (Micrococcus luteus; [21]) [µM],MIC (Staphylococcus aureus [10]; [22]) [µM],MIC (Salmonella typhi; [23]) [µM],MIC (Aspergillus flavus; [24]) [µM],MIC (Cyberlindnera jadinii; [25]) [µM],further results
COc1cc(-c2nc3cc(F)ccc3[nH]2)c2c(c1O)CN1CCc3cc4c(cc3C1C2)OCO4 (stereo unspecified),23.2,11.6,58,8.7,17.4,8.7,8.7,58,69.6,4.4,46.4,17.4,14.5,58,14.5,Activity [1]: Active; KSV (Bos taurus [3]): 87.7 L/mol; Activity (Staphylococcus aureus [4]): Active; K [6]: 2.87 ×10⁴ L/mol; Activity (Escherichia coli [8]): Dose-dependent effect; inhibition (Bos taurus [9]): Active
CCCCCCCCn1c(-c2cc(OC)c(O)c3c2CC2c4cc5c(cc4CCN2C3)OCO5)nc2ccccc21 (stereo unspecified),24.1,38.5,28.9,96.3,77.1,116,4.8,14.4,9.6,57.8,48.2,231,24.1,28.9,24.1,
COc1cc(-c2nc3ccccc3n2Cc2cccc(Cl)c2)c2c(c1O)CN1CCc3cc4c(cc3C1C2)OCO4 (stereo unspecified),75.4,28.3,37.7,47.1,23.6,4.7,18.9,23.6,47.1,47.1,28.3,56.5,4.7,18.9,9.4,
COc1cc(-c2nc3cc(Cl)ccc3[nH]2)c2c(c1O)CN1CCc3cc4c(cc3C1C2)OCO4 (stereo unspecified),896,359,896,896,1080,896,896,1080,896,717,896,1080,448,1080,717,
COc1cc(-c2nc3ccccc3n2CCCCCCn2c3ccccc3c3ccccc32)c2c(c1O)CN1CCc3cc4c(cc3C1C2)OCO4.Cl (stereo unspecified),,,,,,,,,,,,,,,,MIC (Escherichia coli [2]): 88 µM; MIC (Pseudomonas aeruginosa): 469.3 µM; MIC (Candida albicans): 176 µM; MIC (Saccharomyces cerevisiae): 469.3 µM; MIC (Shigella dysenteriae): 146.7 µM; MIC (Escherichia coli [5]): 469.3 µM; MIC (Pichia norvegensis): 352 µM; MIC (Staphylococcus aureus [7]): 146.7 µM; MIC (Proteus vulgaris): 88 µM; MIC (Bacillus subtilis): 704 µM; MIC (Micrococcus luteus): 293.3 µM; MIC (Staphylococcus aureus [10]): 586.7 µM; MIC (Salmonella typhi): 73.3 µM; MIC (Aspergillus flavus): 293.3 µM; MIC (Cyberlindnera jadinii): 469.3 µM
COc1ccc2c(c1O)CN1CCc3cc4c(cc3C1C2)OCO4 (stereo unspecified),1570,787,524,1570,1570,656,164,787,1310,1570,1570,1310,787,656,1050,
COc1cc(-c2nc3ccccc3n2Cc2ccccc2Cl)c2c(c1O)CN1CCc3cc4c(cc3C1C2)OCO4 (stereo unspecified),23.6,23.6,56.5,23.6,28.3,4.7,47.1,9.4,47.1,188,23.6,23.6,37.7,11.8,18.9,
COc1cc(-c2nc3ccccc3[nH]2)c2c(c1O)CN1CCc3cc4c(cc3C1C2)OCO4 (stereo unspecified),96.7,145,483,48.3,96.7,60.4,60.4,580,242,48.3,242,121,48.3,72.5,242,
